# Active and inactive are the calls of the source. No cut-off for these calls is given here.
# Species: Rattus norvegicus
# Test: Activation of soluble guanylyl cyclase in Wistar rat aortic smooth muscle cell assessed as increase of cGMP accumulation at 1 uM after 15 mins by enzyme immunoassay
# Method in brief: (§1)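 Confluent rat aortic smooth muscle cells were exposed to vehicle or compound (0.01−1 μM) for 15 min, alone or together with 1 μM BAY 58-2667. cGMP was then extracted and quantified. Values are means ± SEM, n = 4.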
row,Activity,SMILES
1,Active,O=C(O)CCCCN(CCc1ccccc1OCc1ccc(-c2ccc(Oc3ccccc3)cc2)cc1)Cc1ccc(C(=O)O)cc1
2,inactive,O=C(O)CCCN(CCc1ccccc1OCc1ccc(CCc2ccccc2)cc1)Cc1ccc(C(=O)O)cc1
3,Active,O=C(O)CCCCN(CCc1ccccc1OCc1ccc(-c2ccc(OCc3ccccc3)cc2)cc1)Cc1ccc(C(=O)O)cc1
4,Active,COc1ccc(COc2ccc(-c3ccc(COc4ccccc4CCN(CCCCC(=O)O)Cc4ccc(C(=O)O)cc4)cc3)cc2)cc1
5,inactive,O=C(O)CCCCCN(CCc1ccccc1OCc1ccc(CCc2ccccc2)cc1)Cc1ccc(C(=O)O)cc1
6,Active,O=C(O)CCCC(=O)N(CCc1ccccc1OCc1ccc(-c2ccc(OCc3ccccc3)cc2)cc1)Cc1ccc(C(=O)O)cc1

# Species: Rattus norvegicus
# Test: Activation of soluble guanylyl cyclase in Wistar rat aortic smooth muscle cell assessed as increase of cGMP accumulation after 15 mins by enzyme immunoassay
# Method in brief: as §1
row,Activity,SMILES
1,Dose-dependent effect,O=C(O)CCCCN(CCc1ccccc1OCc1ccc(-c2ccc(Oc3ccccc3)cc2)cc1)Cc1ccc(C(=O)O)cc1

# Species: Rattus norvegicus
# Test: Inhibition of soluble guanylyl cyclase in Wistar rat aortic smooth muscle cell assessed as reduction of cGMP accumulation at 1 uM after 15 mins by enzyme immunoassay
# Method in brief: as §1
row,inhibition [%],SMILES
1,80,O=C(O)CCC(=O)N(CCc1ccccc1OCc1ccc(CCc2ccccc2)cc1)Cc1ccc(C(=O)O)cc1
2,80,O=C(O)CCCC(=O)N(CCc1ccccc1OCc1ccc(CCc2ccccc2)cc1)Cc1ccc(C(=O)O)cc1
3,80,O=C(O)CCCCC(=O)N(CCc1ccccc1OCc1ccc(CCc2ccccc2)cc1)Cc1ccc(C(=O)O)cc1
